# Data taken from PMC9734322 (Inflammation Research, 2022).
# pEC50: −log10 of the molar value.
# How the values were obtained:
# [1] = tested on: initiation or propagation pathway of the coagulation cascade (plasma); experiment: Activated partial thromboplastin time; assay type: biochemical, human; details: control 41.3 ± 0.7 s
# [2] = tested on: calcium-dependent coagulation cascade factors (plasma); experiment: Plasma recalcification time test; assay type: biochemical, human; details: control 196.9 ± 9 s
# In short: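 Pooled citrated plasma from healthy donors (100 µL) was incubated with saline or test compound for 10 min at 37 °C. CaCl₂ was added (12.5 mM final) and clotting time recorded in a coagulometer. Mean ± SEM.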
# [3] = tested on: extrinsic pathway and common pathways of the coagulation cascade (plasma); experiment: Prothrombin time test; assay type: biochemical, human; details: control 15 ± 2 s
# [4] = tested on: carrageenan-induced peritonitis; experiment: Carrageenan-induced peritonitis, total and differential leukocyte count; assay type: in vivo, mice; details: for % Mononuclear cells / % Neutrophils: mean ± SD
# In short: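 Mice were pretreated i.p. (100 µL) with test compound or dexamethasone 10 mg/kg, then given carrageenan 10 mg/kg i.p. 1 h later; PBS pH 7.4 served as negative control. Peritoneal fluid was collected 3 h after first administration. Total leukocytes were counted in a Neubauer chamber. Slides were methanol-fixed 5 min and Giemsa-stained 15–20 min; 100 cells were counted per slide. Three experiments on different days; mean ± SD; ANOVA/Tukey.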
# P2X7R = details: ATP concentration required for activation; cited from earlier work
# ATP-induced paw edema = ATP-induced paw edema assay; assay type: in vivo, mice (Swiss Webster); details: 10 mM ATP subplantar, phlogistic agent
# In short: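 Male Swiss Webster mice (~30 g) were given test compound at 100, 500 or 1000 ng/kg i.p. 1 h before ATP (10 mM/paw subplantar, 20 µL), with 0.9% NaCl in the contralateral paw. Diclofenac 10 mg/kg i.p. was the positive control and saline the negative control. Paw volume was read by plethysmometer 60 min after ATP. Three experiments on different days; mean ± SD; one-way ANOVA/Tukey.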
# [5] = tested on: platelet-rich plasma (PRP); details: 1 µM, ADP 15 µM
# [6] = pretreatment, then carrageenan 10 mg/kg 1 h later
# [7] = substance alone, 10 mg/kg as printed, differential count of 100 cells
Molecule,clotting time in the aPTT test ([1]; 1 µM) [s],clotting time in the aPTT test ([1]; 10 µM) [s],plasma recalcification clotting time ([2]; 1 µM) [s],plasma recalcification clotting time ([2]; 10 µM) [s],prothrombin time ([3]; 1 µM) [s],prothrombin time ([3]; 10 µM) [s],"% Mononuclear cells [4, 7]","% Neutrophils [4, 7]",other results
O=C1CN=C(c2cccc(Br)c2)c2oc3ccccc3c2N1 [5-BDBD],41.9 ± 0.6,42.5 ± 0.8,204.6 ± 9,195 ± 7,15.4 ± 0.7,15.7 ± 0.5,–,–,–
C[C@@H]1C[C@H]2[C@@H]3CCC4=CC(=O)C=C[C@]4(C)[C@@]3(F)[C@@H](O)C[C@]2(C)[C@@]1(O)C(=O)CO [dexamethasone],–,–,–,–,–,–,90 ± 6ª %,9 ± 7ª %,"carrageenan-induced increase in white blood cells ([4]; dexamethasone 10 mg/kg i.p. pretreatment): reversed; % Mononuclear cells [4, 6]: 72 ± 9ª %; % Neutrophils [4, 6]: 27 ± 9ª^,g %"
Nc1ncnc2c1ncn2[C@@H]1O[C@H](COP(=O)(O)OP(=O)(O)OP(=O)(O)O)[C@@H](O)[C@H]1O [ATP],–,–,–,–,–,–,–,–,pEC50 (P2X7R): ≤ 4.00; increase in paw edema compared to the saline group (ATP-induced paw edema): 30%
COc1cc(S(=O)(=O)O)cc2cc(S(=O)(=O)O)c(NC(=O)c3ccc(C)c(NC(=O)c4cccc(NC(=O)Nc5cccc(C(=O)Nc6cc(C(=O)Nc7cc8c(OC)cc(S(=O)(=O)O)cc8cc7S(=O)(=O)O)ccc6C)c5)c4)c3)cc12 [NF770],40.9 ± 1,42.2 ± 1,200.4 ± 12,198 ± 8,15.5 ± 1,15.7 ± 1,–,–,–
COC(=O)[C@H](c1ccccc1Cl)N1CCc2sccc2C1 [clopidogrel],–,–,–,–,–,–,–,–,ADP-induced platelet aggregation [5]: inhibited ADP-induced platelet aggregation
carrageenan,–,–,–,–,–,–,28 ± 8%,67 ± 10%,–
